From paper PMC12815959 (Nature Communications, 2025) come the findings set out here.

Usually IC50 stands for the concentration needed to halve the response being measured. A high value points to weaker potency in that assay. In general, Kd refers to a measure of binding affinity in units of concentration. A low value points to tighter binding.

In experiment [1] the target is T1, lipopolysaccharide-responsive beige-like anchor protein (LRBA) (Homo sapiens, UniProt P50851). Nature of the experiment: Nluc complementation with purified LRBA PH. The class given is cell-based. A digest of the protocol:
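HEK293T cells were transfected with three plasmids and treated with test compound in DMEM assay medium at 250.00, 100.00, 33.30, 10.00, 3.33, 1.00, 0.33, 0.10, 0.03 and 0.01 μM. Inhibition of the CTLA4–LRBA interaction was read as the Nluc/Firefly luciferase ratio by dual-luciferase assay. In the cell-free format, Flag-purified Sm-LRBA PH was preincubated with compound for 2 h at 25 °C. Myc-purified CTLA4 CT-Lg was then added for 18 h at 25 °C.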
Target sequence in this assay (P50851 2073-2489): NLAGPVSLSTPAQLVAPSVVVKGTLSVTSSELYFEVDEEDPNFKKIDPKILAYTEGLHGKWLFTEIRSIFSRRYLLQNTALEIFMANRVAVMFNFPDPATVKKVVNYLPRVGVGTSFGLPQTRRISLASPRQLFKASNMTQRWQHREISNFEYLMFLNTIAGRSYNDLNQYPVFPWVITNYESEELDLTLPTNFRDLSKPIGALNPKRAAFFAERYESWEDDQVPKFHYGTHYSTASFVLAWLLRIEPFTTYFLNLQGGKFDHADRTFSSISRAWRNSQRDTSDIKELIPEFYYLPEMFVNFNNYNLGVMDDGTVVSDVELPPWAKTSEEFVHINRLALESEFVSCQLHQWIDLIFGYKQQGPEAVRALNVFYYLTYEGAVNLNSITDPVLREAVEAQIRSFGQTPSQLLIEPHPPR
Target sequence in this assay (P16410 36-223, further chain): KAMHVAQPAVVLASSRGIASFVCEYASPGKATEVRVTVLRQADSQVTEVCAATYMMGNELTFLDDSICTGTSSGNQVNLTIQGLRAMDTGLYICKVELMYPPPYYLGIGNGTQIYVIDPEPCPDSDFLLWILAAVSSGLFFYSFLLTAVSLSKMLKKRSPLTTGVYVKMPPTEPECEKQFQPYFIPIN

For experiment [2], the target named is T1, lipopolysaccharide-responsive beige-like anchor protein (LRBA). The experiment is described as follows: ITC with purified LRBA PH domain. The class given is binding.
Target sequence in this assay (P50851 2073-2489 limits assumed): as the sequence (P50851 2073-2489) above

Structures are written as SMILES.

`NCC1CCN(c2nccc(-c3ccc4ccccc4c3)n2)CC1` [WAY-262611] came in with an IC50 in experiment [1] of 0.34 µM.

Turning to `c1ccc2ncc(-c3ccnc(N4CCNCC4)n3)cc2c1` [LC427, 3-(2-(piperazin-1-yl)pyrimidin-4-yl) quinoline], binding in experiment [2] was characterised by a dissociation constant (Kd) of 19.6 µM.
